In article PMC8189251 (ACS chemical biology, 2021):

Tests used:
U2 snRNP = conditions: bypassed by an ATP-dependent rearrangement; cited from earlier work
SF3B [1] = target: T1, SF3B (Homo sapiens, UniProt O75533+Q7RTV0); conditions: cited from earlier work; for splicing products with inhibitor alone: 1 μM inhibitor alone in in vitro splicing reaction
U2 snRNA = assay: RNase H cleavage analysis of U2 snRNA accessibility in nuclear extract; type: biochemical, human; conditions: 1 μM, 10 minutes at 30°C
Procedure, shortened: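 HeLa nuclear extract (40%), ATP-depleted 10 min at 30°C, in 60 mM potassium glutamate, 2 mM Mg acetate, 0.1 mg/mL tRNA, ±2 mM ATP, with test compound or DMSO, 10 min, 30°C. Oligos against U2 nt 24–38 or 32–46 (5 μM) were added for 15 min for endogenous RNase H cleavage, then DNase-removed. Read-out: primer extension (³²P primer, U2 97–117; MMLV RT, 53°C, 30 min), denaturing gel, phosphorimaging.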

SF3B [2] = target: T1, SF3B; type: biochemical; conditions: for splicing efficiency, first incubation at 30°C compared to 4°C before excess iHB: 1 μM inhibitor, then 100 μM iHB

CC[C@H](O)[C@@H](C)[C@H]1O[C@@H]1C[C@@](C)(O)/C=C/C=C(\C)[C@H]1OC(=O)C[C@H](O)CC[C@@](C)(O)[C@@H](OC(=O)N2CCN(C3CCCCCC3)CC2)/C=C/[C@@H]1C [E7107]
effect on U2 snRNPs ability to engage an oligo containing the branch sequence (U2 snRNP): inhibits

CO[C@]1(C)C[C@@]2(CO2)[C@H](O)[C@@H](/C=C/C(C)=C/C[C@@H]2O[C@H](C)[C@H](NC(=O)/C=C\[C@H](C)OC(C)=O)C[C@@H]2C)O1 [SSA, spliceostatin A]
splicing products with inhibitor alone (SF3B [1]): not detected
effect on ATP-dependent changes in U2 snRNA cleavage (U2 snRNA): does not interfere
splicing efficiency, inhibitor incubated before excess iHB competitor (SF3B [2]; 1 μM inhibitor 10 min, then 100 μM iHB 10 min): greatly reduced
splicing products, inhibitor followed by DMSO (SF3B [2]; 1 μM inhibitor 10 min, then DMSO 10 min, 4°C): no splicing products
splicing efficiency, first incubation at 30°C compared to 4°C before excess iHB (SF3B [2]): lower
off-rate (SF3B [2]; inferred from order of addition, not direct binding): very slow

CO[C@H]([C@@H](C)[C@H]1O[C@]1(C)C[C@H](C)/C=C/C=C(\C)[C@H]1O[C@@H](CC(=O)O)CC[C@@H]1C)[C@@H](C)O [compound 1, herboxidiene]
splicing products with inhibitor alone (SF3B [1]): not detected
IC50 (SF3B [1]; read-out: IC50 value for in vitro splicing, HeLa nuclear extract): 0.3 µM
splicing efficiency, first incubation at 30°C compared to 4°C before excess iHB (SF3B [2]): lower
